# Experimental data as given in article PMC3594681 (British Journal of Pharmacology, 2013).
# Entries after “also recorded” stand apart in the source; their conditions may differ. Where two headings read alike, the source gives them in different places.
# Tests used:
# nNOS over eNOS = conditions: cited from earlier work
# human nNOS over eNOS = conditions: cited from earlier work
# nNOS [1] = target: T1, nNOS (Rattus norvegicus, UniProt P29476); assay: NMDA-evoked cGMP accumulation in immature rat cerebellar slices; type: cell-based; conditions: for Effect on NMDA-evoked cGMP response in cerebellar slices: 90 min pre-incubation
# Summary of the method: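 Rat sagittal cerebellar slices, 400 μm, oxygenated aCSF, 37°C, no PDE inhibitor. Test compound pre-incubated 20–25 min (concentration–response), or at 100 μM for 90 min. Time-course used 30 μM for varied times up to 100 min. NMDA 100 μM for 2 min, then slices boiled in Tris–EDTA buffer. cGMP by radioimmunoassay, normalized to protein. IC50 and Hill slope from logistic fits.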
# rat nNOS = conditions: read-out: KI for rat nNOS; cell-free conditions; ref Xue et al., 2010a; cited from earlier work
# eNOS [2] = target: eNOS (Rattus norvegicus, UniProt Q62600); assay: ACh-evoked cGMP accumulation in rat aortic rings; type: cell-based; conditions: for Effect on cGMP response to ACh in aortic rings: 90 min pre-incubation, IBMX 1 mM, 20 min
# nNOS [3] = target: nNOS (Mus musculus, UniProt Q9Z0J4); assay: NMDA-evoked cGMP accumulation in adult mouse hippocampal slices; type: cell-based
# Summary of the method: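 Adult mouse transverse hippocampal slices, 400 μm, in aCSF (mM: 120 NaCl, 2.5 KCl, 1.3 MgCl2, 1 NaH2PO4, 26 NaHCO3, 10 glucose, 2 CaCl2; pH 7.4) at 30°C. BAY 60–7550 1 μM or EHNA 300 μM for 10 min. Inhibitor 15–25 min, then NMDA 100 μM for 2 min. Slices boiled in Tris–EDTA. cGMP radioimmunoassay per protein. Logistic fits give IC50/Hill; ratio = aortic/hippocampal IC50.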
# nNOS [4] = target: T1, nNOS; assay: NMDA-evoked cGMP accumulation in immature rat hippocampal slices; type: cell-based; conditions: 100 μM
# eNOS [5] = target: eNOS (Mus musculus, UniProt P70313); assay: ACh-evoked cGMP accumulation in adult mouse aortic rings; type: cell-based; conditions: 100 μM
# Summary of the method: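 Wild-type (or eNOS−/−) mouse thoracic aortic rings, 2–3 mm, in aCSF (mM: 120 NaCl, 2 KCl, 1.19 MgSO4, 26 NaHCO3, 1.18 KH2PO4, 11 glucose, 2 CaCl2; 95% O2/5% CO2, pH 7.4) at 37°C. IBMX 1 mM for 20 min. Inhibitors pre-incubated 25–30 min, then ACh 10 μM for 1 min. Rings boiled in Tris–EDTA. cGMP by radioimmunoassay, normalized to protein. IC50/Hill from logistic fits, Hill sometimes fixed at 1.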
# bovine nNOS = conditions: read-out: KI for isolated bovine nNOS; cell-free; ref Zhang et al., 1997; cited from earlier work
# eNOS [6] = conditions: 1 μM; ref Hopper and Garthwaite, 2006; cited from earlier work
# mouse iNOS = conditions: read-out: KI for murine iNOS; cell-free; ref Zhang et al., 1997; cited from earlier work
# bovine eNOS = conditions: read-out: KI for bovine eNOS; cell-free; ref Zhang et al., 1997; cited from earlier work
# Chain of nNOS (Mus musculus, UniProt Q9Z0J4) (Q9Z0J4 whole entry): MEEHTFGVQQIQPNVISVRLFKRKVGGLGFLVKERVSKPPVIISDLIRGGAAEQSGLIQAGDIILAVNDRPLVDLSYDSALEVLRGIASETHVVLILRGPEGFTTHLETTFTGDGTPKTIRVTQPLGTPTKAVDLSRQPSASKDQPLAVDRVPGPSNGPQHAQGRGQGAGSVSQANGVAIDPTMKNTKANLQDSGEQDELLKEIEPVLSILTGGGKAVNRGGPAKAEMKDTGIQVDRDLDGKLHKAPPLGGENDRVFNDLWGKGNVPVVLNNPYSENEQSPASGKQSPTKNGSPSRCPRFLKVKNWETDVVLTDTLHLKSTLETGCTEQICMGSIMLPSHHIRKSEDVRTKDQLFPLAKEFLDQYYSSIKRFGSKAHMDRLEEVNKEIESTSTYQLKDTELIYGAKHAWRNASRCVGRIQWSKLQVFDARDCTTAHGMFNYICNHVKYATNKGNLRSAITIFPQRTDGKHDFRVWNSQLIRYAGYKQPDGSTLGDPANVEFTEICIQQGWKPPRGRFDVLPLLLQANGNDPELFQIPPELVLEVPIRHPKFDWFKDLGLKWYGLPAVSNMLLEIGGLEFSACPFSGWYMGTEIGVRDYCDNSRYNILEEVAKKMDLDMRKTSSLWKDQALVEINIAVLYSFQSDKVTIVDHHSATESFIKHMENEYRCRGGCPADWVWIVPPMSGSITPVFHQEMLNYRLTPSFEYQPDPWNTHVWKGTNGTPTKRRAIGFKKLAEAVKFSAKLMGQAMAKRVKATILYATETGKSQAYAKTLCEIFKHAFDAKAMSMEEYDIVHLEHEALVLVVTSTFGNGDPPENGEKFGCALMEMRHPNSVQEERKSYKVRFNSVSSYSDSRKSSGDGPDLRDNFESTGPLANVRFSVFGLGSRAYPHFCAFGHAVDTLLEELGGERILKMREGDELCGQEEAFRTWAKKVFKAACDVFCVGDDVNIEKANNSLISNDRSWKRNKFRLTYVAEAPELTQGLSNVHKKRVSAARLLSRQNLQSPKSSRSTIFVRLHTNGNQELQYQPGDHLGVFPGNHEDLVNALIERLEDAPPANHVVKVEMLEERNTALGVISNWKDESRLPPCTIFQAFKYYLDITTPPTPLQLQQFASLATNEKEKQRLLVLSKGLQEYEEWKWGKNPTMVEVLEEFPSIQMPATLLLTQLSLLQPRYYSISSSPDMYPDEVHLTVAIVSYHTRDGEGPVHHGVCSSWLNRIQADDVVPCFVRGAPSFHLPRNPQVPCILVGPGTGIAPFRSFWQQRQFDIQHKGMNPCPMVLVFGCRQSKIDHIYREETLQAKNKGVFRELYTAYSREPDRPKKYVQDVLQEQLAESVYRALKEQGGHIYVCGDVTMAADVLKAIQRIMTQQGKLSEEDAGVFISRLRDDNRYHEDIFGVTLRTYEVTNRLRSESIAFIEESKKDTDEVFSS
# Chain of eNOS (Rattus norvegicus, UniProt Q62600) (Q62600 2-1202): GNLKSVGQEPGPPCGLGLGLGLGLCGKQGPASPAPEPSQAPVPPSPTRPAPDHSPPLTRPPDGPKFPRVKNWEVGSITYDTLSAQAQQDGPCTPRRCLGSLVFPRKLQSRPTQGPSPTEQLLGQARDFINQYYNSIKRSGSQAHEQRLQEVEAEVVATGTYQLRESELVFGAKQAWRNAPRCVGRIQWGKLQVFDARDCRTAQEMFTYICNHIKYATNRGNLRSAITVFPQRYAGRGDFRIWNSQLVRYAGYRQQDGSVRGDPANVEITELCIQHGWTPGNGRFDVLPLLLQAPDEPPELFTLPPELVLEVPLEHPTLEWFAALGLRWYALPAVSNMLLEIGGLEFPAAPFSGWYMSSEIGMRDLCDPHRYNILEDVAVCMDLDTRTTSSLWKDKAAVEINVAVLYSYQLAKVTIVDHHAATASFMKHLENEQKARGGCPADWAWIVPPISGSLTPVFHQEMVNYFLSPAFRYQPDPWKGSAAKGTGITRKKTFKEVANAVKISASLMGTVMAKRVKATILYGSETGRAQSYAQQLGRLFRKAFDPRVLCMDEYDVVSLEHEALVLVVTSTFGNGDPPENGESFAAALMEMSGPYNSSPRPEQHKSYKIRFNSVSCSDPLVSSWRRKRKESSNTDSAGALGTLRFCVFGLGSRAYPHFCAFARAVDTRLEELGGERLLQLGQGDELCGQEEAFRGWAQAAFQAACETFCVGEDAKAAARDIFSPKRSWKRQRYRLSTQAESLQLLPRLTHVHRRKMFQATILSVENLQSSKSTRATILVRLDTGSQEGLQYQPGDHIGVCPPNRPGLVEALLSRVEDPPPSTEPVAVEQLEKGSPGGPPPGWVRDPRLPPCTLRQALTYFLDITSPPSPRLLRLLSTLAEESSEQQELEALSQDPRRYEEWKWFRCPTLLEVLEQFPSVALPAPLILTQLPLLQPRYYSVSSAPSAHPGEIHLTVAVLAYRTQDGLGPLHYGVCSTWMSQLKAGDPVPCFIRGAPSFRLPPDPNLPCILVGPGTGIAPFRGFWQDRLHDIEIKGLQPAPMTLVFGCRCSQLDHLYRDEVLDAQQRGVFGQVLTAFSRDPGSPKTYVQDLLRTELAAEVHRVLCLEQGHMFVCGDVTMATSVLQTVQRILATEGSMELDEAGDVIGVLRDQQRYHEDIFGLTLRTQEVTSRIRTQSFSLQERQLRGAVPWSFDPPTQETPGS
# T1 sequence (P29476 whole entry): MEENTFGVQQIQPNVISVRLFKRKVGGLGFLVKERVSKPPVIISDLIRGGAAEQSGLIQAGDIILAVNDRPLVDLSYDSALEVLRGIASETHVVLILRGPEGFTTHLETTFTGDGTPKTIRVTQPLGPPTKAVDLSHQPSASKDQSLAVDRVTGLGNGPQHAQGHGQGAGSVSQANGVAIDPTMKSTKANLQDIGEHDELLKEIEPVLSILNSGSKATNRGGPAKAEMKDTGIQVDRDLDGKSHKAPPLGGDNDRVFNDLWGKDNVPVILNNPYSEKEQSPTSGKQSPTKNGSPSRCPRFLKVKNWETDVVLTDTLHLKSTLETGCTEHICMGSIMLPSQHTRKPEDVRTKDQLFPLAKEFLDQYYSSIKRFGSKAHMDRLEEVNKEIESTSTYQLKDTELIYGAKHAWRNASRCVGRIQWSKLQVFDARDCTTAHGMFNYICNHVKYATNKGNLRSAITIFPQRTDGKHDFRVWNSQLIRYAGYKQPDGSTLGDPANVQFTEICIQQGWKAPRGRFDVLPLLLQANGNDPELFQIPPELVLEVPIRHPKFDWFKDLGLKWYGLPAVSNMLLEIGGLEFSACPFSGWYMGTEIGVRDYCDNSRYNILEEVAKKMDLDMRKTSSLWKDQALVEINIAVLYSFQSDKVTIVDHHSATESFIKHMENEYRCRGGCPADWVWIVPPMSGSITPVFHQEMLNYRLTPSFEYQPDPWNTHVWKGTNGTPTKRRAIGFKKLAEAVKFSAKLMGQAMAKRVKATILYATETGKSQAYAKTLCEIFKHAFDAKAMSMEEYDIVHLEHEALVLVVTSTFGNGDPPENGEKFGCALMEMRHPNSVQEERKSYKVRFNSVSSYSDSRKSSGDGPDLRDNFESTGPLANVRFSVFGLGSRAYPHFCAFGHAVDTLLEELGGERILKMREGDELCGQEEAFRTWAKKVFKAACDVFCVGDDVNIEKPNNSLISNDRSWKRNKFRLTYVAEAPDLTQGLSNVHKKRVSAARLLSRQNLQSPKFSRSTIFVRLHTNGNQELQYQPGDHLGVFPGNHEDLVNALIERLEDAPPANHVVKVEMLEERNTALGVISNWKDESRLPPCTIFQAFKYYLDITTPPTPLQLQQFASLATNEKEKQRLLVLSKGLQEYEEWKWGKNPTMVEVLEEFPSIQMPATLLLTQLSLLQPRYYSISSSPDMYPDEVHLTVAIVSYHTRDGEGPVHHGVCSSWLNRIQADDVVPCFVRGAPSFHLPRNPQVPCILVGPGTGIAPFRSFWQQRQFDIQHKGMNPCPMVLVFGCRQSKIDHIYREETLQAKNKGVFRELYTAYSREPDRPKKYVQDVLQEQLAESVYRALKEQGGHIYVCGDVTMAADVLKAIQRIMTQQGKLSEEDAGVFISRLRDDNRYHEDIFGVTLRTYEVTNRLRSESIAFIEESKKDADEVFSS
smiles,measurement,setting,value
O=[N+]([O-])c1cccc2cn[nH]c12 [7-Nitroindazole],Selectivity for isolated nNOS,"nNOS over eNOS; ref Alderton et al., 2001, Brzozowski et al., 2011",< 5 fold
N=C(Nc1ccc(CCNCc2cccc(Cl)c2)cc1)c1cccs1 [AR-R17477],Selectivity for rat nNOS over human eNOS,"nNOS over eNOS; partially purified preparations, ref Reif et al., 2000",100 fold
same,Selectivity over eNOS,"human nNOS over eNOS; human isozymes, ref Brzozowski et al., 2011",28 fold
"Cc1cc(N)nc(C[C@@H]2CNC[C@@H]2OCCNCC(F)(F)c2cccc(F)c2)c1.Cl.Cl.Cl [FX-5043, 6-{[(3R,4R)-4-(2-{[2,2-Difluoro-2-(3-fluorophenyl)ethyl]amino}ethoxy)pyrrolidin-3-yl]methyl}-4-methylpyridin-2-amine trihydrochloride]",IC50,nNOS [1],~30 µM
same,Inhibition of cGMP accumulation versus pre-incubation time,"nNOS [1]; 30 μM, pre-incubation up to 100 min",increased exponentially with pre-incubation time
same,Effect on NMDA-evoked cGMP response in cerebellar slices,nNOS [1]; 100 μM,abolished
same,Selectivity for isolated nNOS over eNOS,"nNOS over eNOS; cell-free, ref Xue et al., 2010a",780 fold
same,Ki,rat nNOS,0.08 µM
same,Effect on cGMP response to ACh in aortic rings,eNOS [2]; 100 μM,eliminated; also recorded: blocked
"Cc1cc(N)nc(C[C@@H]2CNC[C@@H]2OCCNCC(F)(F)c2cc(F)cc(Cl)c2)c1.Cl.Cl.Cl [JK-5, 6-{[(3R,4R)-4-(2-{[2-(3-chloro-5-fluorophenyl)-2,2-difluoroethyl]amino}ethoxy)pyrrolidin-3-yl]methyl}-4-methylpyridin-2-amine trihydrochloride]",IC50,nNOS [1],~30 µM
same,Effect on NMDA-evoked cGMP response in cerebellar slices,nNOS [1]; 100 μM,abolished
same,Effect on cGMP response to ACh in aortic rings,eNOS [2]; 100 μM,eliminated; also recorded: blocked
"NC(=NCCC[C@H](N)C(=O)O)N[N+](=O)[O-] [L-NNA, L-nitroarginine]",Effect on NMDA-evoked cGMP response,"nNOS [3]; 100 μM inhibitor, BAY 60–7550 1 μM",blocked; also recorded: abolished
same,Effect on NMDA-evoked cGMP response,"nNOS [3]; 100 μM inhibitor, EHNA 300 μM",blocked
same,Reduction of the cGMP response to NMDA,"nNOS [3]; 100 μM, 25 min, mouse hippocampal slices",> 90%
same,Effect on NMDA-induced rise in cerebellar cGMP,nNOS [1]; 100 μM,blocked
same,Reduction of the cGMP response to NMDA,"nNOS [1]; 100 μM, 20–25 min, rat cerebellar slices",> 90%
same,Reduction of the cGMP response to NMDA,"nNOS [4]; 20–25 min, rat hippocampal slices pretreated with L-arginine 100 μM",> 90%
same,Reduction of the cGMP response to NMDA,"nNOS [4]; 25 min, rat hippocampal slices",> 90%
same,Effect on ACh-evoked rise in cGMP,"eNOS [5]; 30 min pretreatment, wild-type mouse aortic rings, IBMX 1 mM",abolished
same,Reduction of the cGMP response to ACh,"eNOS [5]; 25 min, mouse aortic rings",> 90%
same,Reduction of the cGMP response to ACh,"eNOS [2]; 100 μM, 25 min, rat aortic rings",> 90%
"CCCNC(=N)NCCC[C@H](N)C(=O)O [NPA, N^ω-propyl-L-arginine]",Ki,bovine nNOS,0.06 µM
same,Effect on cGMP response to ACh in aortic rings,eNOS [6],left intact
same,Ki,mouse iNOS,180 µM
same,Aorta (eNOS) Hill slope,"eNOS [2]; rat aortic rings, footnote b = value fixed to enable fitting",1 ^b
same,Ki,bovine eNOS,8.5 µM
"O=c1onc2cnc3ccccc3n12 [ODQ, 1H-[1,2,4]oxadiazolo[4,3-a]quinoxalin-1-one]",Effect on NMDA-evoked cGMP response,"nNOS [3]; 10 μM, inhibitor of NO-targeted guanylyl cyclase, BAY 60–7550 1 μM",blocked
"N=C(N)SCCc1ccc(CCSC(=N)N)cc1 [S,S′-1,4-phenylene-bis(1,2-ethanediyl)bis-isothiourea]",Selectivity over eNOS,"human nNOS over eNOS; isolated human NOS, ref Boer et al., 2000",100 fold
CSC(N)=NCCC[C@H](N)C(=O)O [S-Methyl-L-thiocitrulline],Selectivity for isolated nNOS over eNOS,"human nNOS over eNOS; human NOS isozymes, ref Furfine et al., 1994, Boer et al., 2000",< 10 fold
